Measured values collected from several papers.
Lines come from different studies, so protocols differ.
Observed: metabolic stability
Host: human

Cn1c(=O)c2c(ncn2C)n(C)c1=O
hepatocyte CLint (hepatocytes; 0.5 µM; pH 7.4): 1.85 µL/min/10⁶ cells

CC[N+]1(C)CCN(c2ccc(C(=O)Nc3cccc(C)n3)cc2)CC1
microsomal CLint (liver microsomes): < 3 µL/min/mg

CCC(CC)COC(=O)[C@H](C)N[P@](=O)(OC[C@@H]1C[C@@H](O)[C@H](n2cnc3c(N)ncnc32)O1)Oc1ccccc1
microsomal CLint (liver microsomes; 1 µM): 2120 µL/min/mg

C[C@]1(C(=O)[C@H](Cc2ccccc2)NC(=O)[C@@H]2Cc3ccc(cc3)OCCCCCCCC(=O)N3CCC[C@H]3C(=O)N2)CO1
scaled CLint (liver microsomes; 2 µM; 1 h): 927 mL/min/kg

Cc1ccc(Cn2cc(C(=O)NN)c(=O)c3cc(Oc4ccccc4)ccc32)cc1
microsomal CLint (liver microsomes; 1 µM): < 11.6 µL/min/mg

CCN(CCN)c1ccc(Nc2cc(NC3CC3)n3ncc(C#N)c3n2)cc1-n1cnnc1
scaled CLint (hepatocytes; 1 µM; serum-free): < 6.9 mL/min/kg

CC1(CN)CCN(c2cnc3c(Sc4ccncc4Cl)n[nH]c3n2)CC1
scaled CLint (liver microsomes): 34 mL/min/kg

CCn1ccc2c([C@](O)(c3cnc(C(F)(F)F)c(Cl)c3)C3CC3)n(C)nc2c1=O
microsomal CLint (liver microsomes; 0.5 µM; pH 7.4): < 3 µL/min/mg

O=c1ccc2cc(O)ccc2o1
microsomal CLint (liver microsomes): 22 µL/min/mg

Cn1nc2c(=O)n(C3CC3)cnc2c1[C@](O)(c1cnc(C(F)(F)F)c(Cl)c1)C(F)(F)F
hepatocyte CLint (hepatocytes; 0.5 µM; pH 7.4): 0.5 µL/min/10⁶ cells

CC(C)C[C@H](NC(=O)[C@@H]1COCCCCCC(=O)NCC(=O)N2CCC[C@H]2C(=O)N1)C(=O)[C@@]1(C)CO1
scaled CLint (liver microsomes; 2 µM; 1 h): 22.5 mL/min/kg

CCn1cc(C)c2c(C(O)c3ccc(Cl)c(F)c3)n(C)nc2c1=O (stereo not shown)
microsomal CLint (liver microsomes; 0.5 µM; pH 7.4): 23 µL/min/mg

C[C@]1(C(=O)[C@H](CC2=CCCC2)NC(=O)[C@@H]2COCCCCCC(=O)N3C[C@H](F)C[C@H]3C(=O)N2)CO1
scaled CLint (liver microsomes; 2 µM; 1 h): 150 mL/min/kg

CC[C@@](O)(c1cnc(C(F)(F)F)c(Cl)c1)c1c2ccn(C3CC3)c(=O)c2nn1C
hepatocyte CLint (hepatocytes; 0.5 µM; pH 7.4): 1.6 µL/min/10⁶ cells

O=c1ccc2ccc(O)cc2o1
hepatocyte CLint (hepatocytes; 1 µM): 56 µL/min/10⁶ cells

C[C@]1(C(=O)[C@H](Cc2ccccc2)NC(=O)[C@@H]2COCCCCCC(=O)N3C[C@H](F)C[C@H]3C(=O)N2)CO1
scaled CLint (liver microsomes; 2 µM; 1 h): 93.1 mL/min/kg

CCOc1ccc(NC(C)=O)cc1
microsomal CLint (liver microsomes): 20.7 µL/min/mg

Cn1nc2c(=O)n(C3CC3)nc(C3CC3)c2c1Cc1ccc(C(F)(F)F)c(F)c1
microsomal CLint (liver microsomes; 0.5 µM; pH 7.4): 4.6 µL/min/mg

Nc1ncnc2c1ncn2[C@@H]1O[C@H](CO)C[C@H]1O
microsomal CLint (liver microsomes; 1 µM): 142 µL/min/mg
